Screening results from PubChem.
An excerpt weighted towards active compounds, which were near 1.7% of everything screened.
APJ agonist: agonists of human APJ apelin receptor; P35414; CHO-K1 APJ PathHunter beta-arrestin, luminescence; 0% DMSO wells, 100% apelin; activation, % at 20 µM; 330,000 tested, 0.11% active;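 active means activation more than six SD over the plate average, tested at 20 µM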;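 further: 0% = DMSO alone and 100% = apelin-13 at 10 nM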
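Material: engineered CHO-K1 APJ arrestin reporter cells; amount: 1000 CHO-K1 reporter cells seeded per well; incubation: compound stimulation 90 min at 25 °C, detection 60 min; signal: luminescent beta-gal fragment complementation, chemiluminescent substrate; read-out basis: APJ agonist activity; controls: DMSO-only wells as negative, 10 nM Apelin-13 as positive control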
PfGluPho inh: PfG6PD (Plasmodium falciparum) enzyme inhibition | PfGluPho enzyme, NADPH resazurin-diaphorase fluorescence | inhibition, % at 20 µM | 350,000 tested, 0.78% active;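 active means inhibition reaching at least a set limit at 20 µM in the primary screen, cut at about 59% in these data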;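 further: 0% = DMSO wells with substrate and 100% = DMSO wells lacking glucose-6-phosphate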
CXCR6 inh: CXCR6 (human) receptor inhibition; O00574; CHO-K1 PathHunter CXCR6 beta-arrestin, luminescence; inhibition, % at 20 µM; 360,000 tested, 0.36% active; in the data active means inhibition above about 34%, passing the limit was not always enough;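 further: antagonist mode with CXCL16 agonist at 10 nM final; 0% = 10 nM CXCL16 with DMSO and 100% = unstimulated wells without agonist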
B2AR ag: activates human beta-2 adrenergic receptor causing internalization; P07550; Am2.2-beta2AR cells, FAP receptor internalization, flow cytometry; response, % (concentration not given with the values); 340,000 tested, 0.43% active; AID 504454;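 active means response above a set limit, near 3 SD of response in nonfluorescent compounds, cut at about 42% in these data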
APJ antag: antagonists of human APJ apelin receptor; P35414; CHO-K1 APJ beta-arrestin complementation, luminescence; inhibition, % at 20 µM; 330,000 tested, 0.32% active; AID 2521;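 active means inhibition above about 40% at 20 µM, limit read from the data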;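 further: cells challenged with 10 nM apelin-13 agonist together with compound; plate controls were apelin-13 plus DMSO wells for no effect and DMSO wells lacking apelin-13 for full effect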
CCR6 antag: CCR6 (human) receptor antagonism; 340,000 tested, 0.49% active; P51684; inhibition, % at 20 µM; CHO-K1 CCR6 PathHunter beta-arrestin, luminescence, CCL20-stimulated;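 active means compounds whose inhibition of the agonist-driven luminescence signal at 20 µM reaches about 50%, limit read from the data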;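 further: cells stimulated with CCL20 at 14 nM final; plate controls were DMSO with CCL20 for no effect and DMSO without agonist for full effect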
Target sequence (P51684 whole entry, looked up): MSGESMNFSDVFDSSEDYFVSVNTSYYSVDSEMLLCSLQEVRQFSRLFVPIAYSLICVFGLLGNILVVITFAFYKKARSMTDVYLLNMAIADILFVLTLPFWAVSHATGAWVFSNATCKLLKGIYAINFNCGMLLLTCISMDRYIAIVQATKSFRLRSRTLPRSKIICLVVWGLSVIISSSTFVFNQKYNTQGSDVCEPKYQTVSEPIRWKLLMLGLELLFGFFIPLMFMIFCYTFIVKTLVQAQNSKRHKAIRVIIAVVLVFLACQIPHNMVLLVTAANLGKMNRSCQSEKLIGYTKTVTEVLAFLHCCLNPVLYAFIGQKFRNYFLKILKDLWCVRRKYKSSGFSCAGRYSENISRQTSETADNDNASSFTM
PfGluPho conf: PfG6PD inhibition, single-dose confirmed. shares compounds with PfGluPho inh. recombinant PfGluPho, NADPH-diaphorase-resazurin fluorescence. inhibition, % at 20 µM. 2,400 tested, 34% active;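 active means inhibition of at least 50% at 20 µM in any single replicate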;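 further: 0% = DMSO with substrate and 100% = DMSO lacking glucose-6-phosphate substrate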
Diaph ctr 10uM: diaphorase inhibition or oxidation at 10 uM NADPH; shares compounds with PfGluPho inh; diaphorase-coupled resazurin reduction, fluorescence, NADPH 10 uM; inhibition, % at 20 µM; 820 tested, 39% active; AID 504862;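 active means average inhibition reaching 50% or more with the compound at 20 µM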;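 further: resorufin red fluorescence formed as diaphorase reduces resazurin using NADPH; 0% = DMSO with enzyme and 100% = DMSO without enzyme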
Diaphorase 30uM: inhibits diaphorase or oxidizes, flagging false PfG6PD hits | shares compounds with PfGluPho inh | Diaphorase/resazurin coupled assay, resorufin fluorescence, 30 uM NADPH | inhibition, % at 20 µM | 820 tested, 29% active;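 active means inhibition averaging 50% or more, tested at 20 µM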;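 further: 0% = DMSO with enzyme and 100% = DMSO wells lacking diaphorase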
Numbers without * were called inactive; nt = no result shown.

SMILES	APJ agonist	PfGluPho inh	CXCR6 inh	B2AR ag	APJ antag	CCR6 antag	PfGluPho conf	others
CCOc1ccc(Nc2nc3cc(S(=O)(=O)N(CC)CC)ccc3o2)cc1	-4	62*	1	7	1	-6	18
O=C(C=Cc1ccco1)c1ccc2ccccc2c1	nt	48	6	-1	nt	17	nt
CCC(=O)N1CCN(c2ccc(NC(=O)c3cc4ccccc4o3)cc2Cl)CC1	23	118*	-5	28	-17	-4	84*	Diaph ctr 10uM=72*;Diaphorase 30uM=61*
COC(=O)c1ccc(COn2nnc3ccccc32)cc1	-3	-2	0	0	5	-7	nt
CN1C(=O)c2ccc(NC(=O)c3c(C(=O)O)cccc3[N+](=O)[O-])cc2C1=O	1	11	0	7	0	4	nt
CC(C)(C)c1csc(NC(=O)Cn2cnc3ccccc3c2=O)n1	-6	68*	-3	2	-11	-7	-4
C/C(=N\Nc1ncc(Br)cn1)c1cccc([N+](=O)[O-])c1	0	21	0	-12	-16	9	nt
CCOC(=O)C1CCCN(c2nc(C)nc3c2oc2ccccc23)C1 (stereo unspecified)	1	5	-4	3	5	-11	nt
O=C(NNC(=O)c1ccccc1-c1ccccc1C(=O)O)c1ccccc1	-5	-11	-10	3	-6	6	nt
Cc1cccc(N(CC(=O)N/N=C/c2cc([N+](=O)[O-])ccc2Cl)S(C)(=O)=O)c1C	7	123*	-3	10	-6	-15	82*	Diaph ctr 10uM=79*;Diaphorase 30uM=71*
CCN(CC)c1ccc(C(=O)Nc2cccc(F)c2)cc1	-1	23	-2	0	-2	-5	nt
COc1ccc(-n2c(NN)nc3sc4c(c3c2=O)CCCC4)cc1	-2	92*	-3	-2	9	27	29
c1cncc(-c2nc3cc4ccccc4cc3[nH]2)c1	10	62*	-17	11	-12	3	17
CC(C)(C)OC(=O)N1CCC[C@H]1c1nnc(SCC(=O)Nc2cccc(Cl)c2)o1	1	16	-14	-1	18	8	nt
O=C(CCCC(=O)Nc1ccc(Br)cc1)N/N=C/c1ccccc1	-5	60*	-12	1	9	4	42
CN(CC(=O)Nc1ccccc1Br)C(=O)c1ccccc1OCc1ccc(Cl)cc1	nt	59*	3	7	nt	15	30
COc1cc(OC)c(NC(=O)c2cc3ccccc3cc2O)cc1Cl	nt	85*	-21	13	nt	-14	23
Cc1nnc(SCC(=O)c2cc(C)n(-c3ccc4c(c3)OCO4)c2C)s1	-1	98*	5	3	6	14	69*	Diaph ctr 10uM=56*;Diaphorase 30uM=42
CC(=O)Cc1cc(O)c2ccccc2c1OC(=O)c1ccccc1	8	66*	-3	11	-55	-8	6
Cc1cccc(OCC(=O)Nc2ccc3c(c2)nc(CCN2CCC(C)CC2)n3C)c1	6	-5	3	2	15	-1	nt
COC(=O)CCC(=O)OC1(C)C(=O)C=C2C=C(C3CC3)N(c3ccccc3)C=C2C1=O (stereo unspecified)	19	66*	-18	4	-46	-6	37
CN=c1sc2c(n1C)C(=O)c1ccccc1C2=O	nt	72*	-7	-6	nt	18	18
COc1ccc(-c2ccc(CN3C(C(C)C)C(=O)N(Cc4cn(CC5CCCCC5)nn4)CCS3(=O)=O)cc2)cc1 (stereo unspecified)	nt	17	6	nt	nt	nt	nt
COc1ccc(NC(=O)CSc2ccc([N+](=O)[O-])cc2)cc1S(=O)(=O)N1CCOCC1	1	11	0	6	-10	14	nt
CC(C)(C)c1ccc(OCCC(=O)OCC(=O)Nc2cccnc2Cl)cc1	-3	-37	-1	-4	-8	14	nt
SMILES	APJ agonist	PfGluPho inh	CXCR6 inh	B2AR ag	APJ antag	CCR6 antag	PfGluPho conf	others
COC(=O)CN1C(=O)NC2(CCCc3ccccc32)C1=O (stereo unspecified)	-3	12	-12	2	11	2	nt
COc1ccc(NC(=O)c2ccc3[nH]c(C)c(C)c3c2)c(OC)c1	-5	62*	0	-21	0	1	-4
N=C1/C(=C/c2cccn2CCOc2ccccc2)C(=O)N=C2SC=C(c3ccccc3)N12	-2	65*	20	-1	9	42	9
Cc1cc(NC(=O)COC(=O)CCNS(=O)(=O)c2ccccc2)n(-c2ccccc2)n1	-2	-52	2	-1	-6	12	nt
CCS(=O)(=O)c1ccc2oc(Nc3ccc(C(C)C)cc3)nc2c1	-1	74*	8	11	12	16	43
CC1=CN2C(=N)/C(=C/c3ccc([N+](=O)[O-])o3)C(=O)N=C2S1	nt	59*	34	-497	nt	49	73*	Diaph ctr 10uM=26;Diaphorase 30uM=35
COc1ccc(NS(=O)(=O)c2ccc(N3CCCC3)c(NC(=S)Nc3cccc(C)c3C)c2)cc1	-4	80*	6	3	8	21	53*	Diaph ctr 10uM=-29;Diaphorase 30uM=-12
CC(=O)c1ccc(S(=O)(=O)Nc2ccc(C(=O)N(C)CC(=O)Nc3cccc(C)c3C)cc2)cc1	-1	-13	-1	-2	-5	5	nt
COc1cc(C(=O)Nc2nc(C)c(Cc3ccc4c(c3)OCO4)s2)cc(OC)c1OC	-4	62*	-12	19	15	-8	34
CCn1c(SCC(=O)Nc2ccc3c(c2)OCO3)nnc1-c1cnccn1	0	83*	0	1	18	-9	46
C[C@@H]1CN([C@@H](C)CO)C(=O)CCCn2nncc2CO[C@@H]1CN(C)C(=O)Nc1ccccc1	nt	-5	5	nt	nt	nt	nt
CCN1/C(=C2\C(=O)N(C)C(=S)N2C)C=Cc2cc(OC)ccc21	-5	9	11	11	21	20	nt
S=C(Nc1cc(Cl)cc(Cl)c1)N1CCN(c2ccccn2)CC1	-3	2	-4	12	5	7	nt
Cc1noc(C)c1COc1ccccc1C(=O)N(C)Cc1ccc(C(C)(C)C)cc1	-2	-23	-16	-3	-52	6	nt
COc1ccc(NCc2ccccc2[N+](=O)[O-])cc1OC	-1	34	1	-8	-8	-2	nt
CCCCC(=O)Nc1sc(C(=O)N(CC)CC)c(C)c1C(=O)OC	-12	70*	-2	-9	20	5	30
